Fibroblast inh = antiproliferative effect on LL 47 fibroblasts – human, LL 47 cells, CellTiter-Glo luminescence, primary screen; viability, % at 10 µM; LL 47 human lung fibroblast viability, ATP luminescence; hits give low values; 85,000 tested, 1.1% active; AID 719, 2007;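 active = viability at or below 50% in the single dose screen; inactive = viability above 50%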;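 note: compound exposure lasted 72 h before the ATP readout; 100% = median luminescence of untreated cell-only wells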
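Times – overnight cell rest, 72 h compound treatment at 37 °C · Test system – human lung fibroblast line LL 47, low passage · Amount – 1,150 cells in each well · Controls – cell-only wells, no compound · Doses – 0.1% DMSO in all compound wells · Measured by – CellTiter-Glo luminescence · Buffer or medium – IMEM plus 15% FBS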
bCat KO growth = primary screen for growth suppressors in beta-catenin knockout HCT116 cells (colon tumor, human) | viability, % at 10 µM | HCT116 beta-catenin knockout viability, CellTiter-Glo, 60 h; hits give low values | AID 818, 2007 | 140,000 tested, 1.5% active;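 active = viability at or under a set limit, the compound median less 4 SD, cut at about 6% in these data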;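 note: 0% = Hyamine 1622 control at 20 µM and 100% = untreated cell control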
HUVEC prolif 384 = inhibitors of HUVEC proliferation, primary screen, cell-based, 384-well; CellTiter-Glo luminescence, 72 h; hits give low values; AID 648, 2007; viability, % at 10 µM (by protocol); 86,000 tested, 1.1% active;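 active = viability at or below 30%; inactive = viability above 30%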;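 note: 100% = median luminescence of DMSO-only cell control wells on each plate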
H69AR growth 86K = proliferation blockers of H69AR lung cancer cells, primary screen, cell-based, human, 86K library; H69AR lung tumor viability, ATP luminescence, 72 h; hits give low values; viability, % at 10 µM; 85,000 tested, 6% active;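 active = viability at or below 40%; inactive = viability above 40%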;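 note: multidrug resistant small cell line overexpressing MRP-1 efflux transporter; 100% = mean luminescence of untreated control wells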
PTEN del growth = growth suppression of PTEN-null HCT116, primary screen, cell-based, CellTiter-Glo; HCT116 PTEN-null viability, 60 h; hits give low values; viability, % at 10 µM; 140,000 tested, 1.2% active;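 active = viability at or below a set limit, 4 SD under the median of all tested compounds, cut at about 3.7% in these data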;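 note: PTEN knockout HCT116 line with beta catenin targeted HCT116 as companion control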
Starred values were filed as active, the others as inactive; . = no result shown. The full list was thinned out, with hits kept by preference.

SMILES	Fibroblast inh	bCat KO growth	HUVEC prolif 384	H69AR growth 86K	PTEN del growth
CC(C)(C)c1ccc(CN2N=Nc3ccccc3S2(=O)=O)cc1	17*	73	9.6*	0.7*	71
Oc1ccc(-c2nc3c4c(ncn3n2)-c2ccccc2CC42CCCC2)cc1	.	3.0*	.	.	2.6*
C/C(=N\NC(=O)c1c(Cl)cnn1C)c1ccc(NC(=O)c2ccncc2)cc1	.	95	.	.	95
CN(C)CCCN(C(=O)c1ccc2c(c1)CCCC2)c1nc2c(F)cccc2s1	.	29	.	.	16
Cc1ccc(N=C2C(=S)N(c3ccc(C)cc3)C(=N)N2/N=C/c2ccc(Cl)cc2)cc1	85	87	75	2.7*	90
O=C1CC(N(CCc2ccccc2)C(=S)Nc2cc(Cl)ccc2Cl)C(=O)N1c1c(Cl)cccc1Cl (configuration not stated)	.	42	.	.	31
CCCOc1ccc(C(=O)NNC(=S)NC(=O)CC)cc1	.	5.5*	.	.	6
O=C(OCC(=O)N1CCN(c2ccccc2)CC1)C1=COCCO1	93	95	91	34*	101
Cc1nn2c(N3CCN(C4CCCC4)CC3)cc(C(C)(C)C)nc2c1-c1ccccc1	99	98	88	74	112
Cc1csc(NC(=O)CSc2nnc(-c3ccc(S(=O)(=O)N4CCCC4)cc3)o2)n1	96	72	113	34*	73
C=CCn1c(SC(C)C(=O)NCc2ccc3c(c2)OCO3)nc2scc(-c3ccccc3)c2c1=O (configuration not stated)	94	81	74	34*	66
CCOc1ccc(N2C(=O)/C(=C/c3cc(OC)c(OC)c(OC)c3)N(CC(=O)OC)C2=S)cc1	95	15	62	25*	14
Cc1cccc(C)c1NC(=O)Cn1c(=O)n(CCCC(=O)NCc2ccco2)c(=O)c2sccc21	91	76	97	74	68
CC(=O)N1CCC(N(CCN2CCOCC2)C(=S)Nc2cc(C)ccc2C)CC1	.	102	.	.	98
Cc1ccccc1Cn1ccc(-c2ccc(Cl)cc2)c(C#N)c1=O	.	89	.	.	111
COc1ccc(-n2ncc3c(NCCCN4CCOCC4)ncnc32)cc1	102	107	93	88	104
CCOc1cc(-c2c(C)c(C)nc(N)c2C#N)ccc1O	99	100	87	70	103
Cc1ccccc1-n1cnc2cc(NCc3cccs3)ccc21	69	46	77	20*	50
COc1ccc(-c2nnc(SCCc3ccccc3)n2N)cc1	46*	96	100	96	109
O=C(OC1Cn2c(=O)ccc(=O)n2C1)c1ccccc1	.	95	.	.	99
CCN1/C(=C2\SC(=S)N(Cc3ccccc3)C2=O)Sc2ccccc21	.	88	.	.	91
Cc1ccc(-c2cc(-c3ccc(F)cc3)c(C#N)c(N)n2)o1	.	94	.	.	87
COCCCNC(=O)COc1ccc(S(=O)(=O)NCc2ccccc2)cc1Cl	.	88	.	.	81
COC(=O)C1=C(C)N(c2ccc(C(=O)OC)cc2)C(=O)C1	103	83	105	104	77
O=S(=O)(Cc1ccccc1)c1cnc2ccccc2n1	92	24	93	7.1*	12
SMILES	Fibroblast inh	bCat KO growth	HUVEC prolif 384	H69AR growth 86K	PTEN del growth
NC(=O)Cc1c[nH]c2cccc(O)c12	99	89	38	85	99
S=c1[nH]ncn1/N=C/c1cccc(Oc2ccccc2)c1	100	107	81	1.7*	107
COc1cc2c3nnc(-c4ccc(F)cc4)c-3cn(Cc3cccc(C)c3)c2cc1OC	3.2*	82	2.3*	1.1*	74
CCCCOn1c(C)c(C(=O)OCC)c2c3nonc3ccc21	94	.	95	60	.
Cc1ccc(/C(O)=C/C(=O)C(=O)NNC(=O)C(O)(c2ccccc2)c2ccccc2)cc1	112	92	78	11*	102
Cc1cccc(C)c1NC(=O)CC(NCCc1ccccc1)C(=O)O (configuration not stated)	.	92	.	.	99

Source: PubChem BioAssay
